Tests used:
Settings in all cases: Neutrophil
[1] = Antiinflammatory activity in fMLP/cytochalasin B-stimulated human neutrophils assessed as inhibition of superoxide anion generation after 5 mins; type: functional, cell-based
In short: (§1)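 Donor neutrophils isolated by dextran sedimentation, Ficoll Hypaque and hypotonic lysis, kept in Ca2+-free HBSS pH 7.4 at 4 °C. Cells given 0.5 mg/mL ferricytochrome c and 1 mM Ca2+, 2 min at 37 °C, drug 5 min, CB 1 μg/mL 3 min, then 100 nM fMLP for 10 min. SOD-inhibitable cytochrome c reduction. IC50 or % inhibition at 10 μg/mL; mean ± S.E.M., n = 3-4.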

[2] = Antiinflammatory activity in fMLP/cytochalasin B-stimulated human neutrophils assessed as inhibition of elastase release at 10 ug/ml after 5 mins; type: functional
In short: (§2)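 Neutrophils from healthy donor blood (dextran sedimentation, Ficoll Hypaque, hypotonic erythrocyte lysis; >98% viable), held in Ca2+-free HBSS pH 7.4 at 4 °C. 5 × 10⁵ cells/mL with 100 μM MeO-Suc-Ala-Ala-Pro-Val-p-nitroanilide, 2 min at 37 °C, drug 5 min, then 100 nM fMLP + 0.5 μg/mL CB. A405 followed continuously; percent of initial rate versus drug-free control. IC50 or % inhibition at 10 μg/mL; mean ± S.E.M., n = 3-4.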

[3] = Antiinflammatory activity in fMLP/cytochalasin B-stimulated human neutrophils assessed as inhibition of elastase release after 5 mins; type: functional, cell-based; in short: as §2
[4] = Antiinflammatory activity in fMLP/cytochalasin B-stimulated human neutrophils assessed as inhibition of superoxide anion generation at 10 ug/ml after 5 mins; type: functional; in short: as §1

| Structure (SMILES) | IC50 [1] [µM] | inhibition at 10 µg/mL [2] [%] | IC50 [3] [µM] | inhibition at 10 µg/mL [4] [%] |
| --- | --- | --- | --- | --- |
| O=C(N[C@@H](Cc1c[nH]c2ccccc12)C(=O)O)OCC1c2ccccc2-c2ccccc21 | 3.3 | 45.4 | – | – |
| O=C(N[C@@H](Cc1ccccc1)C(=O)O)OCC1c2ccccc2-c2ccccc21 | 14.1 | – | 14.2 | – |
| CC(=O)OC[C@@H](Cc1ccccc1)NC(=O)[C@H](Cc1ccc(O)cc1)NC(=O)OCC1c2ccccc2-c2ccccc21 | – | – | 6.5 | 8 |
| CC(=O)OC[C@H](Cc1ccccc1)NC(=O)[C@H](Cc1ccccc1)NC(=O)OCC1c2ccccc2-c2ccccc21 | – | 39.5 | – | 2.8 |
| CC(=O)OC[C@H](Cc1ccccc1)NC(=O)[C@H](Cc1ccc(O)cc1)NC(=O)OCC1c2ccccc2-c2ccccc21 | – | 22.8 | – | -0.5 |
| CC(=O)OC[C@H](Cc1ccccc1)NC(=O)[C@@H](NC(=O)OCC1c2ccccc2-c2ccccc21)C(C)C | – | 27.7 | – | -6.3 |
| CC(=O)OC[C@@H](Cc1ccccc1)NC(=O)[C@H](Cc1c[nH]c2ccccc12)NC(=O)OCC1c2ccccc2-c2ccccc21 | – | – | 1.7 | 18.6 |
| CC(=O)OC[C@H](Cc1ccccc1)NC(=O)[C@H](Cc1c[nH]c2ccccc12)NC(=O)OCC1c2ccccc2-c2ccccc21 | – | – | 5.5 | 24.5 |
| CC(=O)OC[C@H](Cc1ccccc1)NC(=O)[C@@H](N)Cc1ccc(O)cc1 | – | 22.8 | – | -0.5 |
| CC(=O)OC[C@H](Cc1ccccc1)NC(=O)[C@H](Cc1ccccc1)NC(=O)OCc1ccccc1 | – | 27.2 | – | 39.3 |
| CC[C@H](C)[C@H](NC(=O)OCC1c2ccccc2-c2ccccc21)C(=O)N[C@@H](COC(C)=O)Cc1ccccc1 | – | 22.5 | – | 6 |
| CC(=O)OC[C@@H](Cc1ccccc1)NC(=O)[C@@H](NC(=O)OCC1c2ccccc2-c2ccccc21)C(C)C | – | 34.6 | – | -2.3 |
| CC(=O)OC[C@@H](Cc1ccccc1)NC(=O)[C@H](Cc1ccccc1)NC(=O)OCc1ccccc1 | – | 35.4 | – | 40.9 |
| CC(=O)OC[C@H](Cc1ccccc1)NC(=O)[C@H](Cc1cn(C(c2ccccc2)(c2ccccc2)c2ccccc2)cn1)NC(=O)OCC1c2ccccc2-c2ccccc21 | – | 32 | – | 9.5 |
| CC(=O)OC[C@H](Cc1ccccc1)NC(=O)[C@H](Cc1ccc(OC(C)(C)C)cc1)NC(=O)OCC1c2ccccc2-c2ccccc21 | – | – | 0.8 | 25.9 |
| CC(=O)OC[C@@H](Cc1ccccc1)NC(=O)[C@H](Cc1ccccc1)NC(=O)OCC1c2ccccc2-c2ccccc21 | – | – | 12.9 | 31.3 |

| Structure (SMILES) | IC50 [1] [µM] | inhibition at 10 µg/mL [2] [%] | IC50 [3] [µM] | inhibition at 10 µg/mL [4] [%] |
| --- | --- | --- | --- | --- |
| CC(=O)OC[C@@H](Cc1ccccc1)NC(=O)[C@H](Cc1ccc2ccccc2c1)NC(=O)OCC1c2ccccc2-c2ccccc21 | – | – | 14.5 | 2.1 |
| CC(=O)OC[C@H](Cc1ccccc1)NC(=O)[C@H](Cc1ccc2ccccc2c1)NC(=O)OCC1c2ccccc2-c2ccccc21 | – | 37.8 | – | 5 |
| CC(=O)OC[C@@H](Cc1ccccc1)NC(=O)[C@H](Cc1ccc(OC(C)(C)C)cc1)NC(=O)OCC1c2ccccc2-c2ccccc21 | – | 31.9 | – | 22.3 |
| CC(=O)OC[C@@H](Cc1ccccc1)NC(=O)[C@H](Cc1cn(C(c2ccccc2)(c2ccccc2)c2ccccc2)cn1)NC(=O)OCC1c2ccccc2-c2ccccc21 | – | -2.9 | – | 6.6 |
| CC(=O)OC[C@@H](Cc1ccccc1)NC(=O)[C@@H](N)Cc1ccccc1 | > 20 | – | > 20 | – |
| CC(=O)OC[C@@H](Cc1ccccc1)NC(=O)[C@H](Cc1ccccc1)NC(=O)OC(C)(C)C | – | 11 | – | 4.7 |
| CC(C)(C)Oc1ccc(C[C@H](NC(=O)OCC2c3ccccc3-c3ccccc32)C(=O)O)cc1 | 5.5 | – | 5.6 | – |
| CC(=O)OC[C@H](Cc1ccccc1)NC(=O)[C@@H](N)Cc1ccccc1 | > 20 | – | > 20 | – |
| CC(C)[C@H](NC(=O)OCC1c2ccccc2-c2ccccc21)C(=O)O | – | 14.5 | – | 29.4 |
| CC[C@H](C)[C@H](NC(=O)OCC1c2ccccc2-c2ccccc21)C(=O)O | 12.8 | 39.8 | – | – |
| O=C(N[C@@H](Cc1ccc(O)cc1)C(=O)O)OCC1c2ccccc2-c2ccccc21 | 2.4 | – | 2.9 | – |
| CC[C@H](C)[C@H](NC(=O)OCC1c2ccccc2-c2ccccc21)C(=O)N[C@H](COC(C)=O)Cc1ccccc1 | – | 25.8 | – | 2.2 |
| CC(=O)OC[C@H](Cc1ccccc1)NC(=O)[C@H](Cc1ccccc1)NC(=O)OC(C)(C)C | – | 18.9 | – | 42.1 |
| CC(=O)OC[C@@H](Cc1ccccc1)NC(=O)[C@@H](N)Cc1ccc(O)cc1 | – | – | 3.7 | 8 |
| c1ccc2c(c1)[I+]c1ccccc1-2 [DIPHENYLENEIODONIUM] | 0.7 | – | – | – |
